In ChEMBL document CHEMBL4513216, “Probing the Open Global Health Chemical Diversity Library for Multistage-Active Starting Points for Next-Generation Antimalarials” (ACS Infect Dis, 2020):

test: Toxicity liver stage against HepG2, at 10uM; format: cell-based; parameters: test concentration 10 uM, cell line HepG2-A16-CD81EGFP; details: human, HepG2-A16-CD81EGFP cells; read-out: INHIBITION
In short: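 Uninfected HepG2-A16-CD81EGFP cells, 3 × 10^3 per well, 1536-well, plated on prespotted compound at 10 μM final, parasite-free screening media added to match infected plates; puromycin 10 μM positive, DMSO 0.5% negative; run in parallel with 48 h PbLuc assay at 37 °C, 5% CO2; viability by CellTiter-Glo luminescence, normalized to controls.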

| Structure (SMILES) | cytotoxicity at 10 µM [%] |
| --- | --- |
| COc1cc2cc(C(=O)O)n(C)c2c(OC)c1OC | 12.8 |
| COc1ccsc1C(=O)NCCN1CCOCC1 | 6.57 |
| CCN(C1CCS(=O)(=O)C1)S(=O)(=O)c1cccc2cc(C)cnc12 (stereo unspecified) | -11 |
| Cc1nc(Oc2ccccc2F)sc1C(=O)O | -11.2 |
| COc1cccc(-c2nc(CC(=O)NC3(C)CCS(=O)(=O)C3)cs2)c1 (stereo unspecified) | 19 |
| Cc1nc2oc(C(=O)N3CCOCC3)c(N)c2c2c1CCCC2 | -2.8 |
| CC1CCN(C(=O)c2cn(-c3cc(N4CCOCC4)ncn3)cn2)CC1 | 1.75 |
| Cn1cc(S(=O)(=O)NCC2CCN(C(=O)c3ccoc3)CC2)cn1 | -3.82 |
| O=C1[C@H]2CN(C(=O)[C@H]3CCCO3)C[C@H]2CN1CC1CC1 | -6.66 |
| Cc1nc(N2CCCC2)nc2c1CN(C(=O)NC(C)C)CC2 | 2.94 |
| O=C(CCc1nc2cccnc2[nH]1)NCc1ccc2c(c1)OCO2 | 0.356 |
| C[C@H]1C(=O)NC[C@H]2CN(Cc3ccccc3)C[C@H]21 | 1.47 |
| CCn1c(NCc2cccnc2)nc2c(C)nn(C)c2c1=O | 5.17 |
| CCn1nc(C)c2nc(C(C)C)nc(N3CCN(C)CC3)c21 | -2.45 |
| Cc1ncc2c(n1)CCCC2NC(=O)c1ccc(Cn2cccn2)cc1 (stereo unspecified) | -7.55 |
| CNc1cccc(C2CCN(C(C)=O)CC2)n1 | 7.49 |
| Cn1ncc(Cl)c1C(=O)N1CCC(c2nnsc2S(C)(=O)=O)CC1 | -4.7 |
| CN(C)S(=O)(=O)N1CCC(c2n[nH]cc2-c2ccnc(N)c2)C1 (stereo unspecified) | 8.81 |
| Cc1ncc(C(=O)N2CCCC2(C)C(=O)N2CCOCC2)c(C)n1 (stereo unspecified) | -0.681 |
| CC(=O)N1CCOC(c2c(C(=O)O)sc3ccccc23)C1 (stereo unspecified) | 5.76 |
| Cc1c[nH]nc1C1CCN(C(=O)Cn2cccn2)C1 (stereo unspecified) | 3.09 |
| CCc1ccccc1Nc1noc2c1CN(C(=O)C1CCCO1)CC2 (stereo unspecified) | -9.9 |
| CN1CCN(C(=O)C2CCN(c3cccnn3)CC2)CC1 | -0.353 |

| Structure (SMILES) | cytotoxicity at 10 µM [%] |
| --- | --- |
| CNc1cccc(C2CCN(C(=O)c3cccnc3)CC2)n1 | -7.27 |
| CO[C@H]1CN(Cc2cc(F)ccc2F)CC[C@@]12CCCO2 | -8.49 |
| O=C1NCc2ccccc2CC12CCN(Cc1c(F)cccc1Cl)C2 (stereo unspecified) | 11.2 |
| CC(=O)c1sc(Nc2ccc(Cl)cn2)nc1C | 41.9 |
| COc1ccccc1C1(CNc2cn[nH]c(=O)c2Cl)CCOCC1 | 0.152 |
| CN(C)S(=O)(=O)N1CCC(C(O)c2ccc(Cl)cc2)CC1 (stereo unspecified) | -21.4 |
| O=C(Cc1ccon1)Nc1cncc(Br)c1O | 7.06 |
| NC1(c2nc(-c3ccccc3)cc(=O)[nH]2)CCCCC1 | 7.25 |
| CC(C)C(=O)NCc1cc(Br)ccc1F | -3.98 |
| O=C(Nc1cc(C(F)(F)F)c[nH]c1=O)C1CCCO1 (stereo unspecified) | -0.37 |
| CN1CCC(NC(=O)Nc2cnn(-c3ccccc3Cl)c2)CC1 | -5.5 |
| Cc1noc(C)c1NC(=O)N1CCC(NC(=O)OC(C)(C)C)CC1 | 4 |
| CCOc1ccc(Cl)c(C(=O)N2CCCC(c3ccn[nH]3)C2)n1 (stereo unspecified) | 1.58 |
| CCS(=O)(=O)NCC(=O)NC1(C)CCc2ccccc2C1 (stereo unspecified) | 2.22 |
| O=C(CN(Cc1cccc(F)c1)CC1CCCO1)N1CCCC1 (stereo unspecified) | -7.29 |
| COc1ccc(C(=O)Cn2cnnc2[S+](C)[O-])cc1Cl (stereo unspecified) | -8.17 |
| COc1ncccc1NC(=O)N1CCC(C(=O)NC(C)C)CC1 | -3.68 |
| CC(C)n1cc(CN2CCCN(C(=O)c3ccoc3)CC2)cn1 | -3.44 |
| Cc1cc(C)c(S(N)(=O)=O)cc1C(=O)NCC1Cc2ccccc2O1 (stereo unspecified) | -4.53 |
| O=C(CN1CCCC(CO)C1)NCCOc1cccc(Cl)c1 (stereo unspecified) | -12.2 |
| Cc1ccc(F)c2c1N(C(=O)c1cn(CC(=O)N(C)C)nn1)CCC2 | -9.17 |
| CCS(=O)(=O)NCCNC(=O)N(Cc1ccc(C)o1)C(C)C | 1.84 |
| CN(C)c1cccc(C(=O)N2CCn3c(nnc3-c3ccccc3)C2)c1 | -0.375 |

| Structure (SMILES) | cytotoxicity at 10 µM [%] |
| --- | --- |
| Cc1c(Br)cccc1CNC1(CCO)CCOCC1 | -10.7 |
| COCCN(Cc1ccco1)Cc1nc(-c2ccccc2)no1 | 6.4 |
| Cn1cc(C(=O)Nc2cccc(CCN3CCCC3)c2)ccc1=O | 7.76 |
| CC(C)N1CCN(C(=O)c2ccccc2NCc2cccnc2)CC1 | -19.4 |
| Cc1ccccc1N(CC(=O)NCCc1nnc2n1CCC2)S(C)(=O)=O | -0.69 |
| CC(C)c1nnc(NCCS(C)(=O)=O)s1 | -1 |
| CCc1nnc(Sc2nn3cc(C)nc3s2)n1C | -3.64 |
| Cc1nc(S(=O)(=O)N2CCC3(CCCCC3)C2)cn1C | -4.2 |
| CC(=O)N1CCN(C(=O)NCCCN(C(C)C)S(C)(=O)=O)CC1 | -14 |
| COC(=O)CN(Cc1ccccc1C)C(=O)CCNC(=O)C(C)(C)C | 12.9 |
| Cc1cc(C(=O)N2CCS(=O)(=O)CC2)c(C)o1 | -16.8 |
| O=C(NCCCNCC1CNc2ccnn2C1)c1ccccc1 (stereo unspecified) | -1.48 |
| Cc1nc(Cn2c3c(ccc2=O)CC(NC(N)=O)CC3)cs1 (stereo unspecified) | 9.79 |
| CC(=O)c1ccccc1-c1cc(C(=O)O)cc(S(=O)(=O)NC(C)C)c1 | 0.476 |
| Cc1nc(-c2ccncc2)ncc1C(C)NC(=O)C1=NN(C)C(=O)CC1 (stereo unspecified) | -0.205 |
| Cc1cc(C[C@@H]2COC[C@@H]2NC(=O)CCN2Cc3ccccc3C2)on1 | 3.86 |
| CCOCc1nc2c(c(N3CC=CC3)n1)CCN(CC1CC1)CC2 | -21.2 |
| CNC(=O)c1ccnc(CC2COc3c(cccc3OC)C2)c1 (stereo unspecified) | 3.77 |
| Cc1cc(N2C[C@H](C3CC3)[C@@H](N)C2)nc(N2CCCCC2)n1 | -15.6 |
| CC(=O)NCCNC(=O)C1(Oc2cccnc2C)CCNCC1 | 3.24 |
| COCC(=O)N1CCCC1c1ccc(C(=O)NCc2ccccc2Cl)s1 (stereo unspecified) | -0.909 |
| CC(Cc1cnccn1)NC(=O)c1cccc(CC2CCNCC2)c1 (stereo unspecified) | -9.37 |
| CCN1CC2(CCC1=O)CCN(Cc1cccc(OC(F)F)c1)CC2 | -16.5 |

| Structure (SMILES) | cytotoxicity at 10 µM [%] |
| --- | --- |
| O=C(CCN1CCCCO1)N1CCC(CO)(Cc2ccccc2)CC1 | 7.26 |
| c1ccc2c(c1)cnn2CCCNC1CCOC2(CCOCC2)C1 (stereo unspecified) | -7.35 |
| CCN1CCN(C(=O)c2[nH]c3ccccc3c2Cl)[C@H]2CS(=O)(=O)C[C@H]21 | -5.41 |
| CN1CCC(N(C)C[C@H]2CC[C@@H](Cc3cccc(CO)c3)O2)CC1 | 0.224 |
| COC(=O)c1ccc(OC)c(OC23CCCN(CC2)C3)c1 (stereo unspecified) | -13.9 |
| O=C(NC1CCC1)c1cccc(S(=O)(=O)NCc2nc(C3CC3)no2)c1 | -0.0264 |
| COc1ccc(N2CCN(Cc3noc(CC(C)C)n3)C(C)C2=O)cc1 (stereo unspecified) | 4.11 |
| O=C(NCC1CCS(=O)(=O)C1)c1ccc2cccc(Cl)c2n1 (stereo unspecified) | -10.1 |
| O=C1CC2(CCCC2)CC(=O)N1Cc1nc2ncccn2n1 | 2.49 |
| c1ccc2c(c1)CC(Cc1cc(N3CCCC3)cnn1)CCO2 (stereo unspecified) | -5.5 |
| COC(=O)c1cc2c(=O)[nH]c(=O)n(CCc3ccccc3)c2nc1C | -4.74 |
| CSCCC1c2nc[nH]c2CCN1Cc1ccnc2ccccc12 (stereo unspecified) | 13.2 |
| Cn1ncc(NC(=O)c2noc3c2CCCC3)c1C(=O)N1CCCCC1 | -13.4 |
| COc1ccccc1CNC(=O)C[S+]([O-])Cc1cc(C)on1 (stereo unspecified) | -4.92 |
| Cc1cnn(CC2CCCN2C(=O)c2c(C)noc2C(C)C)c1 (stereo unspecified) | -0.502 |
| Clc1cc(CN2CCCCC2Cn2cncn2)c2ncccc2c1 (stereo unspecified) | -12.9 |
| Cn1ncc2c(N3CCCN(C(=O)c4ccsc4)CC3)ncnc21 | -10.6 |
| Cc1nnc(CN(Cc2ccc3c(c2)OCO3)C2CCCCC2)o1 | -6.14 |
| Cc1ccc(CNC(=O)Cn2nc(-c3ccc(F)cc3)oc2=O)cc1F | -5.86 |
| Cc1cc(C)n(CC2CCCN2C(=O)CCNc2ncccn2)n1 (stereo unspecified) | -2.31 |
| CCc1noc(CNCCn2cc(C)cn2)n1 | -2.54 |
| CCC(O)CN1CCN(C(=O)c2ccc3c(c2)COC3)CC1 (stereo unspecified) | -6.58 |
| CC(Cn1ccnc1)NC(=O)NCc1ccc2c(c1)OCCO2 (stereo unspecified) | -18.6 |

| Structure (SMILES) | cytotoxicity at 10 µM [%] |
| --- | --- |
| CS(=O)(=O)c1cccc(C(N)c2ccc(F)cc2)c1 (stereo unspecified) | -19.9 |
| c1cncc(-c2noc(CN3CCCC3Cn3cccn3)n2)c1 (stereo unspecified) | -4.74 |
| Cc1cnn(CC2CCCN2C(=O)Cc2cccs2)c1 (stereo unspecified) | -0.704 |
| Cc1ccc(C(=O)N2CCN(C(=O)Cc3ccccn3)CC2)c(C)c1 | -4.74 |
| CC(NC(=O)NCCCN(C)S(C)(=O)=O)c1cccnc1 (stereo unspecified) | -12.5 |
| Cc1ccc(CNC(=O)CCNS(C)(=O)=O)cc1 | -5.07 |
| O=C(c1cnc(-c2ccccn2)s1)N1CCCC1Cn1cccn1 (stereo unspecified) | -5 |
| COc1ccnc(N2CCN(C(=O)c3ccc(Cl)o3)CC2)n1 | -19.2 |
| O=C(Cc1cccc2ccccc12)N1CCC(Nc2cccnn2)CC1 | -17.1 |
| Cc1cnn(CC2CCCCN2CCC(=O)Nc2cc(C)on2)c1 (stereo unspecified) | -0.674 |
| CC(C)N1CCCCC1c1nc(N(C)C)ncc1I (stereo unspecified) | -3 |
| CN(C)CCCN(Cc1cnn(C)c1)Cc1ccco1 | 2.36 |
| Cc1cnc(N2CCC3(CCN(CC4CCCC4)C3=O)CC2)nc1 | -6.54 |
| c1cncc(COCc2nnn3c2CN(Cc2ccsc2)CC3)c1 | 6.4 |
| CCN1C[C@@H]2CN(Cc3cccs3)C[C@@H]2C1=O | -3.19 |
| Cc1cccc(CN2C(=O)CO[C@@H]3CN(CCO)C[C@H]32)c1 | -14.1 |
| O=C([C@@H]1COC[C@H]2CN(C3CCOCC3)C[C@H]21)N1CCCO1 | -3.2 |
| Cc1nc(=O)c(CC(=O)N2C[C@H]3CC[C@@H](C2)N(CC2CCC2)C3)c[nH]1 | 1.43 |
| CCC(C)NS(=O)(=O)c1ccc(C=Cc2onc(C)c2NC(C)=O)cc1 (stereo unspecified) | -10.7 |
